Assay [1] is filed under the species Homo sapiens. The assay can be described thus: Ability to inhibit the release of interleukin-1-beta (IL-1 beta) from whole blood. It is filed as functional. Put shortly: (§1)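 Human whole blood preincubated 15 min (37 °C, 5% CO2) with compounds in Cremophor EL/ethanol 70:30 (1% final), then stimulated 4 h with 1µg/mL LPS (E. coli 026:B6). Reaction stopped on ice, samples centrifuged, supernatant IL-1β and TNF-α measured by ELISA. IC50 read from semilog plot of % reduction vs control over 10^-4–10^-8 M; at least duplicate.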

Assay [2] can be described thus: Inhibition of the release of interleukin-1-beta from peripheral blood mononuclear cells. It is filed as functional. The note with it: Homo sapiens. Put shortly: (§2)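 PBMC isolated from healthy donor blood by density gradient centrifugation, ~10⁶ cells/mL, preincubated 15 min (37 °C, 5% CO2) with compounds in DMSO (1% final), then LPS 1µg/mL (E. coli 026:B6) for 4 h. Supernatant IL-1β and TNF-α by ELISA after ice stop and centrifugation. IC50 from semilog plot of % reduction vs control, 10^-4–10^-8 M; at least duplicate.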

The species entered for assay [3] is Homo sapiens. The assay can be described thus: Ability to inhibit the release of tumor necrosis factor alpha (TNF-alpha) from whole blood. It is filed as functional. Put shortly:
as §1

In assay [4] the target is Mitogen-activated protein kinase 14 (Homo sapiens, UniProt Q16539). In words: Inhibition of Mitogen-activated protein kinase p38 (P38 MAPK).
Mitogen-activated protein kinase 14, sequence (Q16539 whole entry): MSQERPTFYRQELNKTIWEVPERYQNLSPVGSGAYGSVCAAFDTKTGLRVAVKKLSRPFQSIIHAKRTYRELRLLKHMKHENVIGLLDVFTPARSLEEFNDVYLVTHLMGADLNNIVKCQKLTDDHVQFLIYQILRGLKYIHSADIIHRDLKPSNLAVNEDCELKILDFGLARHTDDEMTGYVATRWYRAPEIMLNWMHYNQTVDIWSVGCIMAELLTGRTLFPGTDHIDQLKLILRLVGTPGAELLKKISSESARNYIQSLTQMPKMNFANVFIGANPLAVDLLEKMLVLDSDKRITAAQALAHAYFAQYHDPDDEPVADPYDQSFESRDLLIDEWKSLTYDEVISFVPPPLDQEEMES
A short description of assay [5]: Inhibition of the release of tumor necrosis factor alpha from peripheral blood mononuclear cells. The note with it: Homo sapiens. The format is functional. Put shortly:
as §2

pIC50: −log10 of the molar value.

A word on the pIC50: it is −log10 of the IC50, conventionally taken in molar units. The low end stands for a high IC50, the high end for a low IC50. `C[S+]([O-])c1ccc(CSc2nc(-c3ccc(F)cc3)c(-c3ccncc3)[nH]2)cc1` (configuration not stated): the pIC50 in assay [1] is 5.56; in assay [2] it was 6.42; in assay [3], 4.69; in assay [4], 5.40; in assay [5], 5.96.

Consider `CSc1nc(-c2ccncc2)c(-c2ccc(F)cc2)[nH]1`, for which the negative-log IC50 (pIC50) in assay [1] was 5.92; in assay [2], 7.36; in assay [3] it was 5.38; in assay [4] it was 6.20; in assay [5], 6.05.

As to `CS(=O)(=O)c1ccc(CSc2nc(-c3ccc(Cl)cc3)c(-c3ccncc3)[nH]2)cc1`, the pIC50 in assay [2] was 6.49; in assay [5] it was 5.21.

With `CSc1ccc(CSc2nc(-c3ccc(Br)cc3)c(-c3ccncc3)[nH]2)cc1`, the negative logarithm of the IC50 (pIC50) in assay [2] is 5.62; in assay [5], 4.89.

Take `C[S+]([O-])c1cc(Cl)cc(CSc2nc(-c3ccc(F)cc3)c(-c3ccncc3)[nH]2)c1O` (configuration not stated): the values for the pIC50 in assay [2] and in assay [5] were 5.36 and 4.55, respectively.

With `C[S+]([O-])c1ccc(CSc2nc(-c3ccc(F)cc3)c(-c3cccnc3)[nH]2)cc1` (configuration not stated), the values for the pIC50 in assay [2] and in assay [5] were 4.01 and under 4.00, respectively.

With `C[S+]([O-])c1ccc(O)c(CSc2nc(-c3ccc(F)cc3)c(-c3ccncc3)[nH]2)c1` (configuration not stated), the negative logarithm of the IC50 (pIC50) in assay [1] was 4.89; in assay [2] it was 6.00; in assay [3], 3.99; in assay [5] it was 5.24.

As to `CSc1ccc(CSc2nc(-c3ccc(Cl)cc3)c(-c3ccncc3)[nH]2)cc1`, the pIC50 is 5.66 in assay [2] and 4.85 in assay [5].

Turning to `Fc1ccc(-c2[nH]c(SCc3ccccc3)nc2-c2ccncc2)cc1`, the negative logarithm of the IC50 (pIC50) in assay [2] is 6.52; in assay [4] it was 4.46; in assay [5], 5.46.

As for `C[S+]([O-])c1cc(CSc2nc(-c3ccncc3)c(-c3ccc(F)cc3)[nH]2)ccc1O` (configuration not stated), the pIC50 is 4.92 in assay [1]; 5.64 in assay [2]; 5.05 in assay [3]; 5.47 in assay [4]; 5.30 in assay [5].

Turning to `CSc1cc(CSc2nc(-c3ccncc3)c(-c3ccc(F)cc3)[nH]2)ccc1O`, the negative-log IC50 (pIC50) in assay [2] is 6.55; in assay [4] it was 5.42; in assay [5] it was 5.96.

As to `CSc1cc(Cl)cc(CSc2nc(-c3ccc(F)cc3)c(-c3ccncc3)[nH]2)c1O`, the negative logarithm of the IC50 (pIC50) in assay [2] is 6.19; in assay [5], 4.88.

Take `Oc1cccc(CSc2nc(-c3ccc(F)cc3)c(-c3ccncc3)[nH]2)c1`: the results for the pIC50 in assay [2] and in assay [5] were 6.51 and 5.27, respectively.

On to `Oc1ccc(CSc2nc(-c3ccncc3)c(-c3ccc(F)cc3)[nH]2)cc1`, for which the pIC50 was 6.43 in assay [2], 5.24 in assay [4] and 5.17 in assay [5].

For the compound `N#CCSc1nc(-c2ccncc2)c(-c2ccc(F)cc2)[nH]1`, the pIC50 in assay [2] was over 7.00; in assay [5], 5.64.

Consider `CS(=O)(=O)c1ccc(CSc2nc(-c3ccccc3)c(-c3ccncc3)[nH]2)cc1`, for which the values for the pIC50 in assay [2] and in assay [5] were 5.77 and 5.10, respectively.

Take `C[S+]([O-])c1cccc(CSc2nc(-c3ccncc3)c(-c3ccc(F)cc3)[nH]2)c1` (configuration not stated): the pIC50 in assay [1] is 5.39; in assay [2] it was 6.00; in assay [3] it was 4.47; in assay [4], 5.68; in assay [5], 4.63.

For `C[S+]([O-])c1ccc(CSc2nc(-c3ccccc3)c(-c3ccncc3)[nH]2)cc1` (configuration not stated), the pIC50 in assay [2] was 6.08; in assay [4], 4.92; in assay [5], 5.37.

Turning to `CS(=O)(=O)c1ccc(CSc2nc(-c3ccc(F)cc3)c(-c3ccncc3)[nH]2)cc1`, the pIC50 is 5.54 in assay [1], 6.48 in assay [2], 4.54 in assay [3] and 5.60 in assay [5].

On to `Fc1ccc(-c2[nH]c(SCCc3ccccc3)nc2-c2ccncc2)cc1`, for which the negative logarithm of the IC50 (pIC50) in assay [2] is 6.19; in assay [5] it was 4.63.

Consider `Fc1ccc(-c2[nH]c(SCC3CCCCC3)nc2-c2ccncc2)cc1`, for which the negative-log IC50 (pIC50) in assay [2] was 6.62; in assay [5], 4.47.

As to `Fc1ccc(-c2[nH]c(SCc3cccc4ccccc34)nc2-c2ccncc2)cc1`, the pIC50 was 6.09 in assay [2] and 5.06 in assay [5].

As to `CSc1ccccc1CSc1nc(-c2ccc(F)cc2)c(-c2ccncc2)[nH]1`, the pIC50 in assay [2] is 5.17; in assay [5] it was 4.74.

As for `CSc1ccc(O)c(CSc2nc(-c3ccc(F)cc3)c(-c3ccncc3)[nH]2)c1`, the negative logarithm of the IC50 (pIC50) was 6.13 in assay [2] and 5.29 in assay [5].

Regarding `Fc1ccc(-c2[nH]c(SCCCc3ccccc3)nc2-c2ccncc2)cc1`, the pIC50 in assay [2] was 6.33; in assay [5] it was 4.80.

Take `CSc1ccc(CSc2nc(-c3ccc(F)cc3)c(-c3ccncc3)[nH]2)cc1`: the negative logarithm of the IC50 (pIC50) is 6.17 in assay [2] and 5.31 in assay [5].

Regarding `Fc1ccc(-c2[nH]c(/C=C/c3ccccc3)nc2-c2ccncc2)cc1`, the negative-log IC50 (pIC50) is 6.89 in assay [2] and 5.19 in assay [5].

Regarding `C[S+]([O-])c1ccc(CCSc2nc(-c3ccncc3)c(-c3ccc(F)cc3)[nH]2)cc1` (configuration not stated), the pIC50 is 6.30 in assay [2], 5.82 in assay [4] and 5.14 in assay [5].

As for `CSc1ccc(CSc2nc(-c3ccccc3)c(-c3ccncc3)[nH]2)cc1`, the pIC50 was 4.14 in assay [2] and 4.77 in assay [5].

With `C[S+]([O-])c1ccc(CSc2nc(-c3ccc(Br)cc3)c(-c3ccncc3)[nH]2)cc1` (configuration not stated), the pIC50 in assay [2] was 6.09; in assay [4], 5.42; in assay [5], 5.11.

`CSc1cccc(CSc2nc(-c3ccncc3)c(-c3ccc(F)cc3)[nH]2)c1`: the values for the pIC50 in assay [2], in assay [4] and in assay [5] were 6.26, 5.64 and 4.92, respectively.

Turning to `C[S+]([O-])c1ccc(CSc2nc(-c3ccc(Cl)cc3)c(-c3ccncc3)[nH]2)cc1` (configuration not stated), the pIC50 in assay [2] is 6.49; in assay [4], 5.85; in assay [5], 5.51.

Turning to `CS(=O)(=O)c1ccc(CSc2nc(-c3ccc(Br)cc3)c(-c3ccncc3)[nH]2)cc1`, the negative-log IC50 (pIC50) is 6.19 in assay [2] and 5.14 in assay [5].

Consider `C[S+]([O-])c1ccccc1CSc1nc(-c2ccc(F)cc2)c(-c2ccncc2)[nH]1` (configuration not stated), for which the pIC50 in assay [1] was 5.40; in assay [2], 6.05; in assay [3], 4.32; in assay [5] it was 4.82.

Consider `C[S+]([O-])c1ccc(CCCSc2nc(-c3ccc(F)cc3)c(-c3ccncc3)[nH]2)cc1` (configuration not stated), for which the pIC50 in assay [2] is 6.74; in assay [4], 6.12; in assay [5] it was 5.44.

For the compound `Oc1ccccc1CSc1nc(-c2ccc(F)cc2)c(-c2ccncc2)[nH]1`, the pIC50 in assay [2] was 6.36; in assay [5], 4.61.

Consider `Fc1ccc(-c2[nH]c(CCc3ccccc3)nc2-c2ccncc2)cc1`, for which the negative-log IC50 (pIC50) was 6.85 in assay [2], 6.16 in assay [4] and 5.27 in assay [5].

The values are drawn from ChEMBL document CHEMBL1135626, “Imidazole inhibitors of cytokine release: probing substituents in the 2 position” (J Med Chem, 2002).
